# Source: ChEMBL document CHEMBL1811760, “Structure-activity relationships of C-17-substituted estratriene-3-O-sulfamates as anticancer agents” (J Med Chem, 2011)
# The source made the active and inactive calls. The calls are words filed in the database; no cut-off is given here.
# Columns and labels:
# MCF7 = test: Antiproliferative activity against estrogen-positive human MCF7 cells; format: functional
# HOP-62 = test: Growth inhibition of human HOP62 cells; format: functional
# HCT-116 = test: Growth inhibition of human HCT116 cells; format: functional
# SF-539 = test: Growth inhibition of human SF539 cells; format: functional
# UACC-62 = test: Growth inhibition of human UACC62 cells; format: functional
# OVCAR-3 = test: Growth inhibition of human OVCAR3 cells; format: functional
# SN12C = test: Growth inhibition of human SN12C cells; format: functional
# [1] = Growth inhibition of human NCI60 cells; format: functional
# DU-145 = test: Antiproliferative activity against human DU145 cells after 96 hrs by WST1 assay; format: functional; details: DU-145, 96 h
# In short: (§1)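 Cells were grown in RPMI-1640 with 10% FBS at 37 °C in 5% CO2, then seeded at 5000 cells/well. They were exposed to compound at 10^-9–10^-4 M or vehicle for 96 h. Live cells were read by WST-1 and expressed as percent of mean control, from which GI50 was calculated. Runs were done in triplicate.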
# MDA-MB-231 = test: Antiproliferative activity against estrogen-negative human MDA-MB-231 cells after 96 hrs by WST1 assay; format: functional; details: MDA-MB-231, 96 h; in short: as §1
# [2] = Toxicity in ip dosed athymic nude mouse administered as single dose; format: organism-based; details: in vivo
# In short: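 Preliminary toxicology run at the NCI in female athymic nude mice. Each mouse received a single ip dose, at doses up to 400 mg/kg. The compound was formulated in 10% DMSO in saline/Tween 80.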
# Mus musculus [3] = test: Antiangiogenic activity in Matrigel plug implanted C57BL/6J mouse assessed as inhibition of bFGF-induced angiogenesis at 10 mg/kg, po administered 24 hrs after implantation for 4 days measured by FITC-conjugated dextran staining based fluorimetry; format: functional, organism-based; set-up: dose 10 mg/kg
# In short: (§2)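 Female C57BL/6J mice (6–8 weeks) were injected subcutaneously in the flanks with 0.5 mL ice-cold Matrigel plus 500 ng bFGF. Oral dosing in vehicle (10% THF, 90% PG) ran daily for 4 days, starting 24 h after Matrigel. Groups had five mice. FITC-dextran (0.1 mL of 0.25 mg/mL) was given iv and mice killed 20 min later. Plugs were digested in Dispase 16 h at 37 °C, and supernatant fluorescence read at ex 480/em 520 nm against a FITC-dextran standard curve.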
# Mus musculus [4] = test: Antiangiogenic activity in Matrigel plug implanted C57BL/6J mouse assessed as inhibition of bFGF-induced angiogenesis at 20 mg/kg, po administered 24 hrs after implantation for 4 days measured by FITC-conjugated dextran staining based fluorimetry; format: functional, organism-based; set-up: dose 20 mg/kg; in short: as §2
GI50 (MCF7) [nM],GI50 (HCT-116) [nM],GI50 (OVCAR-3) [nM],GI50 (DU-145) [nM],GI50 (MDA-MB-231) [nM],Structure (SMILES),GI50 (HOP-62) [nM],GI50 (SF-539) [nM],GI50 (UACC-62) [nM],GI50 (SN12C) [nM],GI50 [1] [nM],further results
31100,–,–,–,–,CCOC(=O)/C=C1/CC[C@H]2[C@@H]3CCc4cc(O)c(CC)cc4[C@H]3CC[C@]12C,–,–,–,–,–,–
< 500,270,11500,–,–,CCc1cc2c(cc1OS(N)(=O)=O)CC[C@@H]1[C@@H]2CC[C@]2(C)[C@@H](CCO)CC[C@@H]12,250,350,2890,2450,1730,–
–,3390,22900,780,–,CCc1cc2c(cc1OS(N)(=O)=O)CC[C@@H]1[C@@H]2CC[C@]2(C)[C@@H](CCF)CC[C@@H]12,3720,5250,3890,7590,6310,–
–,2820,3470,1810,–,CCc1cc2c(cc1OS(N)(=O)=O)CC[C@@H]1[C@@H]2CC[C@]2(C)[C@@H](CC(F)F)CC[C@@H]12,3890,1950,4900,5370,3090,–
> 10000,–,–,–,–,CCc1cc2c(cc1O)CC[C@@H]1[C@@H]2CC[C@]2(C)/C(=C/COC)CC[C@@H]12,–,–,–,–,–,–
–,–,< 10,–,–,CCc1cc2c(cc1OS(N)(=O)=O)CC[C@@H]1[C@@H]2CC[C@]2(C)[C@@H](OS(N)(=O)=O)CC[C@@H]12,< 10,< 10,< 10,28,18,–
1850,–,–,–,–,CCOC(=O)/C=C1\CC[C@H]2[C@@H]3CCc4cc(OS(N)(=O)=O)c(CC)cc4[C@H]3CC[C@]12C,–,–,–,–,–,–
–,38,19,290,430,CCc1cc2c(cc1OS(N)(=O)=O)CC[C@@H]1[C@@H]2CC[C@]2(C)[C@@H](COS(N)(=O)=O)CC[C@@H]12,61,56,22,309,85,–
770,–,–,–,–,CCc1cc2c(cc1O)CC[C@@H]1[C@@H]2CC[C@]2(C)/C(=C/CO)CC[C@@H]12,–,–,–,–,–,–
–,22,< 10,330,530,CCc1cc2c(cc1OS(N)(=O)=O)CC[C@@H]1[C@@H]2CC[C@]2(C)[C@@H](COC)CC[C@@H]12,45,< 10,–,72,42,–
–,2700,4070,3400,–,CCc1cc2c(cc1OS(N)(=O)=O)CC[C@@H]1[C@@H]2CC[C@]2(C)[C@@H](CCOC)CC[C@@H]12,4900,5010,2340,4680,4570,–
30600,–,–,–,–,CCOC(=O)/C=C1\CC[C@H]2[C@@H]3CCc4cc(O)c(CC)cc4[C@H]3CC[C@]12C,–,–,–,–,–,–
5640,–,–,–,–,CCc1cc2c(cc1OS(N)(=O)=O)CC[C@@H]1[C@@H]2CC[C@]2(C)[C@@H](CCOS(N)(=O)=O)CC[C@@H]12,–,–,–,–,–,–
670,–,–,–,–,CCc1cc2c(cc1O)CC[C@@H]1[C@@H]2CC[C@]2(C)/C(=C\CO)CC[C@@H]12,–,–,–,–,–,–
26,< 10,< 10,62,19,CCc1cc2c(cc1OS(N)(=O)=O)CC[C@@H]1[C@@H]2CC[C@]2(C)[C@@H](C(C)=O)CC[C@@H]12,< 10,< 10,< 10,< 10,15,Activity (Mus musculus [3]): Active; Activity (Mus musculus [4]): Active
–,–,–,46,48,COc1cc2c(cc1OS(N)(=O)=O)CC[C@@H]1[C@@H]2CC[C@]2(C)[C@@H](C(C)=O)CC[C@@H]12,–,–,–,–,–,–
4190,350,220,–,–,CCOC(=O)C[C@H]1CC[C@H]2[C@@H]3CCc4cc(OS(N)(=O)=O)c(CC)cc4[C@H]3CC[C@]12C,590,220,450,630,520,–
320,–,–,160,180,CCc1cc2c(cc1OS(N)(=O)=O)CC[C@@H]1[C@@H]2CC[C@]2(C)[C@@H](CC(C)=O)CC[C@@H]12,–,–,–,–,–,–
10000,270,230,–,–,CCc1cc2c(cc1OS(N)(=O)=O)CC[C@@H]1[C@@H]2CC[C@]2(C)/C(=C/CO)CC[C@@H]12,420,220,470,580,490,–

# Further lines, the molecule ahead of its results:
Structure (SMILES),GI50 (MCF7) [nM],GI50 (HCT-116) [nM],GI50 (OVCAR-3) [nM],GI50 (DU-145) [nM],GI50 (MDA-MB-231) [nM],GI50 (HOP-62) [nM],GI50 (SF-539) [nM],GI50 (UACC-62) [nM],GI50 (SN12C) [nM],GI50 [1] [nM],further results
CCc1cc2c(cc1O)CC[C@@H]1[C@@H]2CC[C@]2(C)[C@@H](CO)CC[C@@H]12,–,–,–,10100,6300,–,–,–,–,–,–
CCOC(=O)C[C@H]1CC[C@H]2[C@@H]3CCc4cc(O)c(CC)cc4[C@H]3CC[C@]12C,26400,–,–,–,–,–,–,–,–,–,–
CCc1cc2c(cc1O)CC[C@@H]1[C@@H]2CC[C@]2(C)[C@@H](COC)CC[C@@H]12,–,–,–,25300,9200,–,–,–,–,–,–
CCc1cc2c(cc1O)CC[C@@H]1[C@@H]2CC[C@]2(C)[C@@H](CC(C)=O)CC[C@@H]12,5790,–,–,18900,–,–,–,–,–,–,–
CCc1cc2c(cc1O)CC[C@@H]1[C@@H]2CC[C@]2(C)[C@@H](CCF)CC[C@@H]12,–,–,–,3400,–,–,–,–,–,–,–
COc1cc2c(cc1OS(N)(=O)=O)CC[C@@H]1[C@@H]2CC[C@]2(C)[C@@H](CC(C)O)CC[C@@H]12 (some centres undefined),–,25,< 10,140,140,48,23,< 10,52,28,–
CCc1cc2c(cc1O)CC[C@@H]1[C@@H]2CC[C@]2(C)[C@@H](CCO)CC[C@@H]12,2520,–,–,–,–,–,–,–,–,–,–
CCc1cc2c(cc1O)CC[C@@H]1[C@@H]2CC[C@]2(C)[C@@H](CCOC)CC[C@@H]12,24800,–,–,–,–,–,–,–,–,–,–
CCc1cc2c(cc1OS(N)(=O)=O)CC[C@@H]1[C@@H]2CC[C@]2(C)[C@@H](CO)CC[C@@H]12,–,< 10,< 10,100,110,< 10,< 10,< 10,< 10,18,MTD [2]: 400 mg/kg
COc1cc2c(cc1OS(N)(=O)=O)CC[C@@H]1[C@@H]2CC[C@]2(C)[C@@H](CC(C)=O)CC[C@@H]12,< 5,< 10,< 10,89,68,< 10,< 10,< 10,< 10,21,Activity (Mus musculus [3]): Active; Activity (Mus musculus [4]): Active
COc1cc2c(cc1O)CC[C@@H]1[C@@H]2CC[C@]2(C)[C@@H](CC(C)=O)CC[C@@H]12,–,–,–,2400,–,–,–,–,–,–,–
COc1cc2c(cc1OS(N)(=O)=O)CC[C@@H]1[C@@H]2CC[C@]2(C)[C@@H](C/C(C)=N\O)CC[C@@H]12,–,–,–,2090,2350,–,–,–,–,–,–
COc1cc2c(cc1O)CC[C@@H]1[C@@H]2CC[C@]2(C)[C@@H](C(C)=O)CC[C@@H]12,–,–,–,300,390,–,–,–,–,–,–
CCc1cc2c(cc1O)CC[C@@H]1[C@@H]2CC[C@]2(C)[C@@H](C(C)=O)CC[C@@H]12,–,–,–,2000,–,–,–,–,–,–,–
CCc1cc2c(cc1O)CC[C@@H]1[C@@H]2CC[C@]2(C)[C@@H](CC(F)F)CC[C@@H]12,–,–,–,60000,–,–,–,–,–,–,–
CCc1cc2c(cc1O)CC[C@@H]1[C@@H]2CC[C@]2(C)[C@@H](CC#N)CC[C@@H]12,> 100000,–,–,–,–,–,–,–,–,–,–
